Assay results as given in ChEMBL document CHEMBL3352325, “Synthesis and biological evaluation of novel aniline-derived asiatic acid derivatives as potential anticancer agents” (Eur J Med Chem, 2014).

How the values were obtained:
MGC-803 = assay: Cytotoxicity against human MGC803 cells after 48 hrs by MTT assay; type: functional, cell-based; conditions: MGC-803, 48 h
How it was run: (§1)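 Cells grown in medium with 10% heat-inactivated FBS, 5% CO2, 37 °C. Compounds given in medium with 1% DMSO at 1.25–20 graded concentrations; 1% DMSO medium served as control. MTT (5 mg/mL) added, formazan dissolved in DMSO, absorbance read at 570/630 nm. Survival expressed relative to negative control. IC50 by Bliss method (n=5), at least three independent experiments, mean ± SD.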

[1] = Cytotoxicity against human SMMC-7404 cells after 48 hrs by MTT assay; type: functional, cell-based; conditions: SMMC-7404, 48 h; how it was run: as §1
HUVEC = assay: Cytotoxicity against human HUVEC cells after 48 hrs by MTT assay; type: cell-based; how it was run: as §1
NCI-H460 = assay: Cytotoxicity against human NCI-H460 cells after 48 hrs by MTT assay; type: functional, cell-based; conditions: NCI-H460, 48 h; how it was run: as §1
HepG2 = assay: Cytotoxicity against human HepG2 cells after 48 hrs by MTT assay; type: functional, cell-based; conditions: HepG2, 48 h; how it was run: as §1
HeLa = assay: Cytotoxicity against human HeLa cells after 48 hrs by MTT assay; type: functional, cell-based; how it was run: as §1

With `C[C@H]1[C@H](C)CC[C@]2(C(=O)Nc3cccc4ccccc34)CC[C@]3(C)C(=CC(=O)[C@@H]4[C@@]5(C)C[C@@H](O)[C@H](O)[C@@](C)(CO)[C@@H]5CC[C@]43C)[C@H]12` the IC50 (MGC-803) was 19.9 µM, the IC50 [1] was 20.4 µM and the IC50 (HUVEC) was greater than 100 µM. For the same compound, the IC50 (NCI-H460) was 16.6 µM, the IC50 (HepG2) was 21.3 µM and the IC50 (HeLa) was 14 µM.

Work on `Cc1cc(Br)ccc1NC(=O)[C@]12CC[C@@H](C)[C@H](C)[C@H]1C1=CC(=O)[C@@H]3[C@@]4(C)C[C@@H](O)[C@H](O)[C@@](C)(CO)[C@@H]4CC[C@@]3(C)[C@]1(C)CC2` yielded an IC50 (MGC-803) of 14.6 µM, an IC50 [1] of 17 µM and an IC50 (HUVEC) greater than 100 µM. It also gave an IC50 (NCI-H460) of 23.8 µM, an IC50 (HepG2) of 22.8 µM and an IC50 (HeLa) of 15.7 µM.

Compound `COc1ccccc1NC(=O)[C@]12CC[C@@H](C)[C@H](C)[C@H]1C1=CC(=O)[C@@H]3[C@@]4(C)C[C@@H](O)[C@H](O)[C@@](C)(CO)[C@@H]4CC[C@@]3(C)[C@]1(C)CC2` has an IC50 (MGC-803) of 19 µM, an IC50 [1] of 16.2 µM and an IC50 (HUVEC) greater than 100 µM. The IC50 (NCI-H460) was 18.4 µM, the IC50 (HepG2) was 10.9 µM and the IC50 (HeLa) was 34.5 µM.

`C[C@H]1[C@H](C)CC[C@]2(C(=O)O)CC[C@]3(C)C(=CC[C@@H]4[C@@]5(C)C[C@@H](O)[C@H](O)[C@@](C)(CO)[C@@H]5CC[C@]43C)[C@H]12` [ASIATIC ACID] gave an IC50 (MGC-803) of 22.6 µM, an IC50 [1] of 40.8 µM and an IC50 (HUVEC) greater than 100 µM. It also gave an IC50 (NCI-H460) of 39.6 µM, an IC50 (HepG2) of 34.9 µM and an IC50 (HeLa) of 37.3 µM.

`O=c1[nH]cc(F)c(=O)[nH]1` [FLUOROURACIL] gave an IC50 [1] of 40.2 µM and an IC50 (HepG2) of 30 µM.

`C[C@H]1[C@H](C)CC[C@]2(C(=O)Nc3ccc(Cl)c(Cl)c3)CC[C@]3(C)C(=CC(=O)[C@@H]4[C@@]5(C)C[C@@H](O)[C@H](O)[C@@](C)(CO)[C@@H]5CC[C@]43C)[C@H]12` gave an IC50 (MGC-803) of 13.9 µM, an IC50 [1] of 17.2 µM and an IC50 (HUVEC) greater than 100 µM. For the same compound, the IC50 (NCI-H460) was 21.4 µM, the IC50 (HepG2) was 13.8 µM and the IC50 (HeLa) was 12.4 µM.

`COc1cccc(NC(=O)[C@]23CC[C@@H](C)[C@H](C)[C@H]2C2=CC(=O)[C@@H]4[C@@]5(C)C[C@@H](O)[C@H](O)[C@@](C)(CO)[C@@H]5CC[C@@]4(C)[C@]2(C)CC3)c1` showed an IC50 (MGC-803) of 24.3 µM, an IC50 [1] of 23.5 µM and an IC50 (HUVEC) greater than 100 µM. For the same compound, the IC50 (NCI-H460) was 23.1 µM, the IC50 (HepG2) was 8.89 µM and the IC50 (HeLa) was 17.8 µM.

In the case of `C[C@H]1[C@H](C)CC[C@]2(C(=O)Nc3ccccc3F)CC[C@]3(C)C(=CC(=O)[C@@H]4[C@@]5(C)C[C@@H](O)[C@H](O)[C@@](C)(CO)[C@@H]5CC[C@]43C)[C@H]12`, the IC50 (MGC-803) is reported as 19.9 µM, the IC50 [1] is reported as 23.2 µM and the IC50 (HUVEC) is reported as greater than 100 µM. The IC50 (NCI-H460) was 61.6 µM, the IC50 (HepG2) was greater than 100 µM and the IC50 (HeLa) was 32.5 µM.

For `C[C@H]1[C@H](C)CC[C@]2(C(=O)Nc3ccccc3)CC[C@]3(C)C(=CC(=O)[C@@H]4[C@@]5(C)C[C@@H](O)[C@H](O)[C@@](C)(CO)[C@@H]5CC[C@]43C)[C@H]12`, the IC50 (MGC-803) was greater than 100 µM, the IC50 [1] was greater than 100 µM and the IC50 (HUVEC) was greater than 100 µM. The IC50 (NCI-H460) was 12.2 µM, the IC50 (HepG2) was greater than 100 µM and the IC50 (HeLa) was 26.9 µM.

`Cc1cccc(NC(=O)[C@]23CC[C@@H](C)[C@H](C)[C@H]2C2=CC(=O)[C@@H]4[C@@]5(C)C[C@@H](O)[C@H](O)[C@@](C)(CO)[C@@H]5CC[C@@]4(C)[C@]2(C)CC3)c1` showed an IC50 (MGC-803) of 21.2 µM, an IC50 [1] of 16.1 µM and an IC50 (HUVEC) greater than 100 µM. The IC50 (NCI-H460) was 21.8 µM, the IC50 (HepG2) was 19.4 µM and the IC50 (HeLa) was 14.6 µM.

`Cc1ccc(NC(=O)[C@]23CC[C@@H](C)[C@H](C)[C@H]2C2=CC(=O)[C@@H]4[C@@]5(C)C[C@@H](O)[C@H](O)[C@@](C)(CO)[C@@H]5CC[C@@]4(C)[C@]2(C)CC3)cc1Cl` showed an IC50 (MGC-803) of 20.1 µM, an IC50 [1] of 20.6 µM and an IC50 (HUVEC) greater than 100 µM. The IC50 (NCI-H460) was 19.1 µM, the IC50 (HepG2) was 18.4 µM and the IC50 (HeLa) was 16 µM.

With `C[C@H]1[C@H](C)CC[C@]2(C(=O)Nc3cccc(Br)c3)CC[C@]3(C)C(=CC(=O)[C@@H]4[C@@]5(C)C[C@@H](O)[C@H](O)[C@@](C)(CO)[C@@H]5CC[C@]43C)[C@H]12` the IC50 (MGC-803) was 15.5 µM, the IC50 [1] was 22.4 µM and the IC50 (HUVEC) was greater than 100 µM. It also gave an IC50 (NCI-H460) of 24.8 µM, an IC50 (HepG2) of 20.4 µM and an IC50 (HeLa) of 16.2 µM.

`COc1ccc(NC(=O)[C@]23CC[C@@H](C)[C@H](C)[C@H]2C2=CC(=O)[C@@H]4[C@@]5(C)C[C@@H](O)[C@H](O)[C@@](C)(CO)[C@@H]5CC[C@@]4(C)[C@]2(C)CC3)cc1` gave an IC50 (MGC-803) of 30.1 µM, an IC50 [1] greater than 100 µM and an IC50 (HUVEC) greater than 100 µM. The IC50 (NCI-H460) was greater than 100 µM, the IC50 (HepG2) was 16.6 µM and the IC50 (HeLa) was greater than 100 µM.

For `C[C@H]1[C@H](C)CC[C@]2(C(=O)Nc3ccc(Br)cc3)CC[C@]3(C)C(=CC(=O)[C@@H]4[C@@]5(C)C[C@@H](O)[C@H](O)[C@@](C)(CO)[C@@H]5CC[C@]43C)[C@H]12`, the IC50 (MGC-803) was 20.6 µM, the IC50 [1] was greater than 100 µM and the IC50 (HUVEC) was greater than 100 µM. The IC50 (NCI-H460) was 31.2 µM, the IC50 (HepG2) was 21.3 µM and the IC50 (HeLa) was 18.5 µM.

`Cc1ccc(NC(=O)[C@]23CC[C@@H](C)[C@H](C)[C@H]2C2=CC(=O)[C@@H]4[C@@]5(C)C[C@@H](O)[C@H](O)[C@@](C)(CO)[C@@H]5CC[C@@]4(C)[C@]2(C)CC3)cc1` gave an IC50 (MGC-803) of 14.6 µM, an IC50 [1] greater than 100 µM and an IC50 (HUVEC) greater than 100 µM. The IC50 (NCI-H460) was 30.2 µM, the IC50 (HepG2) was 22.6 µM and the IC50 (HeLa) was 32.5 µM.

Work on `C[C@H]1[C@H](C)CC[C@]2(C(=O)Nc3ccc(F)c(Cl)c3)CC[C@]3(C)C(=CC(=O)[C@@H]4[C@@]5(C)C[C@@H](O)[C@H](O)[C@@](C)(CO)[C@@H]5CC[C@]43C)[C@H]12` yielded an IC50 (MGC-803) of 14.1 µM, an IC50 [1] of 19.1 µM and an IC50 (HUVEC) greater than 100 µM. The IC50 (NCI-H460) was 24.2 µM, the IC50 (HepG2) was 19.4 µM and the IC50 (HeLa) was 14.2 µM.

For `C[C@H]1[C@H](C)CC[C@]2(C(=O)Nc3cccc(Cl)c3)CC[C@]3(C)C(=CC(=O)[C@@H]4[C@@]5(C)C[C@@H](O)[C@H](O)[C@@](C)(CO)[C@@H]5CC[C@]43C)[C@H]12`, the IC50 (MGC-803) was 19.4 µM, the IC50 [1] was 34.4 µM and the IC50 (HUVEC) was greater than 100 µM. The IC50 (NCI-H460) was 24.4 µM, the IC50 (HepG2) was 11.6 µM and the IC50 (HeLa) was 14.2 µM.

In the case of `Cc1ccc(C)c(NC(=O)[C@]23CC[C@@H](C)[C@H](C)[C@H]2C2=CC(=O)[C@@H]4[C@@]5(C)C[C@@H](O)[C@H](O)[C@@](C)(CO)[C@@H]5CC[C@@]4(C)[C@]2(C)CC3)c1`, the IC50 (MGC-803) is reported as 20.7 µM, the IC50 [1] is reported as 15.7 µM and the IC50 (HUVEC) is reported as greater than 100 µM. For the same compound, the IC50 (NCI-H460) was 27.5 µM, the IC50 (HepG2) was 25.5 µM and the IC50 (HeLa) was 16 µM.

`C[C@H]1[C@H](C)CC[C@]2(C(=O)Nc3ccc(Cl)cc3)CC[C@]3(C)C(=CC(=O)[C@@H]4[C@@]5(C)C[C@@H](O)[C@H](O)[C@@](C)(CO)[C@@H]5CC[C@]43C)[C@H]12` gave an IC50 (MGC-803) of 22.5 µM, an IC50 [1] of 17.2 µM and an IC50 (HUVEC) greater than 100 µM. For the same compound, the IC50 (NCI-H460) was 12.8 µM, the IC50 (HepG2) was 29.8 µM and the IC50 (HeLa) was 13.1 µM.

Compound `C[C@H]1[C@H](C)CC[C@]2(C(=O)Nc3ccc(Br)c(F)c3)CC[C@]3(C)C(=CC(=O)[C@@H]4[C@@]5(C)C[C@@H](O)[C@H](O)[C@@](C)(CO)[C@@H]5CC[C@]43C)[C@H]12` has an IC50 (MGC-803) of 16 µM, an IC50 [1] of 17.4 µM and an IC50 (HUVEC) greater than 100 µM. The IC50 (NCI-H460) was 16.4 µM, the IC50 (HepG2) was 28.4 µM and the IC50 (HeLa) was 9.71 µM.

`C[C@H]1[C@H](C)CC[C@]2(C(=O)Nc3ccc(F)cc3)CC[C@]3(C)C(=CC(=O)[C@@H]4[C@@]5(C)C[C@@H](O)[C@H](O)[C@@](C)(CO)[C@@H]5CC[C@]43C)[C@H]12` gave an IC50 (MGC-803) of 26.6 µM, an IC50 [1] greater than 100 µM and an IC50 (HUVEC) greater than 100 µM. For the same compound, the IC50 (NCI-H460) was 31.9 µM, the IC50 (HepG2) was greater than 100 µM and the IC50 (HeLa) was 20.8 µM.
